The source of these data is ChEMBL document CHEMBL1143595, “Synthesis and activity of substituted anthraquinones against a human filarial parasite, Brugia malayi” (2005).

For assay [1], the system named is Brugia malayi. The assay can be described thus: Antifilarial activity of anthraquinone against Brugia malayi (female) at 5 ppm in the first 5 days (100% mortality). The assay is classed as functional. The conditions noted are these: 120 h.
For assay [2], the system named is Brugia malayi. Kind of assay: Compound causing 100% mortality of Brugia malayi female adult worms at 6.25 ppm concentration. The assay is classed as functional. The essentials:
(§1)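 Dose-response on adult female B. malayi in RPMI 1640 with penicillin/streptomycin. Concentrations ranged from 50 to 3.12 ppm, with compounds delivered in DMSO; solvent controls received 2% DMSO. Movement and mortality were monitored daily. Read-out was days to 100% worm mortality at each concentration.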

The subject of assay [3] is Brugia malayi. The assay can be described thus: Compound causing 100% mortality of Brugia malayi female adult worms at 3.125 ppm concentration. Type of assay: functional. The method, boiled down:
as §1

For assay [4], the system named is Brugia malayi. The assay can be described thus: Antifilarial activity against Brugia malayi (male) at 5 ppm in the first 5 days (100% mortality). Type of assay: functional. The following applies: 120 h.
Assay [5] relates to Brugia malayi. The assay can be described thus: Antifilarial activity against Brugia malayi (female) at 5 ppm in the first 5 days (100% mortality). The following applies: 120 h. The assay is classed as functional.
Assay [6] has as its system Brugia malayi. The assay can be described thus: Compound causing 100% mortality of Brugia malayi female adult worms at 25 ppm concentration. Type of assay: functional. The essentials: as §1
For assay [7], the system named is Brugia malayi. The assay can be described thus: Compound causing 100% mortality of Brugia malayi female adult worms at 50 ppm concentration. Type of assay: functional. The essentials: as §1
In assay [8] the test system is Brugia malayi. The assay can be described thus: Compound causing 100% mortality of Brugia malayi female adult worms at 12.5 ppm concentration. Type of assay: functional. The method, boiled down: as §1
For assay [9], the system named is Brugia malayi. Kind of assay: Antifilarial activity against Brugia malayi (female) at 5 ppm in the first 5 days (100% mortality); NM=No Mortality. Type of assay: functional, organism-based.
Assay [10] has as its system Brugia malayi. The assay can be described thus: Compound causing 100% mortality of Brugia malayi female adult worms at 3.125 ppm concentration; no mortality. The assay is classed as functional, organism-based. The essentials: as §1

By mortality is commonly meant the percentage killed. Low readings indicate more survivors, high ones fewer survivors. As to `Cc1c(O)c(O)cc2c1C(=O)c1ccccc1C2=O`, the mortality at 5 ppm in the assay on Brugia malayi [1] was 7%.

Turning to `Cc1cc2c(c(O)c1O)C(=O)c1ccccc1C2=O`, the Mortality in the assay with Brugia malayi [2] was determined as 5 days; in the assay on Brugia malayi [3], 6 days; in the assay with Brugia malayi [6] it was 3 days; in the assay with Brugia malayi [7] it was 1 days; with Brugia malayi [8] it was 4 days. The figures for the mortality at 5 ppm with Brugia malayi [4] and in the assay on Brugia malayi [5] were 6% and 5%, respectively.

As for `COc1c(C)cc2c(c1O)C(=O)c1ccccc1C2=O`, in the assay with Brugia malayi [9], the Mortality entry was “No mortality”.

Regarding `O=C1c2cc(O)cc(O)c2C(=O)c2cccc(O)c21`, the mortality at 5 ppm with Brugia malayi [5] worked out at 7%.

In the case of `O=C1c2cccc(O)c2C(=O)c2c(O)ccc(O)c21`, the mortality at 5 ppm in the assay on Brugia malayi [5] worked out at 9%.

For the compound `O=C1c2ccccc2C(=O)c2c(O)cc(O)cc21`, the Mortality result in the assay with Brugia malayi [9] was “No mortality”.

Regarding `CCCSc1ccc2[nH]c(NC(=O)OC)nc2c1` [ALBENDAZOLE], the figures for the mortality at 5 ppm with Brugia malayi [4] and in the assay on Brugia malayi [5] were 9% and 16%, respectively.

In turn, `O=C1c2cccc(O)c2C(=O)c2c1ccc(O)c2O` registered a mortality at 5 ppm in the assay with Brugia malayi [5] of 14%.

For `Cc1c(O)c(O)cc2c1C(=O)c1c(O)cccc1C2=O`, the mortality at 5 ppm amounted to 5% in the assay on Brugia malayi [4] and 3% in the assay with Brugia malayi [5].

For the compound `Cc1cc2c(c(O)c1O)C(=O)c1c(O)cccc1C2=O`, the Mortality in the assay on Brugia malayi [2] is 5 days; in the assay with Brugia malayi [10], “no mortality”; in the assay with Brugia malayi [6], 3 days; with Brugia malayi [7], 2 days; with Brugia malayi [8], 4 days. In addition, the mortality at 5 ppm in the assay on Brugia malayi [4] and in the assay with Brugia malayi [5] was 5% in each case.

`COc1cc2c(c(C)c1OC)C(=O)c1c(O)cccc1C2=O` registered a mortality at 5 ppm in the assay on Brugia malayi [5] of 9%.

Turning to `O=C1c2cc(O)c(O)c(O)c2C(=O)c2cccc(O)c21`, the mortality at 5 ppm is 6% with Brugia malayi [4] and 5% in the assay with Brugia malayi [5].

Compound `COc1cccc2c1C(=O)c1c(cc(C)c(OC)c1O)C2=O` had a mortality at 5 ppm with Brugia malayi [5] of 7%.

In turn, `O=C1c2ccccc2C(=O)c2c1ccc(O)c2O` [ATHRAQUINONES A] yielded a mortality at 5 ppm with Brugia malayi [5] of 5%.

With `O=C1c2ccc(O)c(O)c2C(=O)c2cccc(O)c21`, the mortality at 5 ppm with Brugia malayi [5] worked out at 9%.

As to `O=C1c2ccccc2C(=O)c2c(O)ccc(O)c21` [QUINIZARIN], the mortality at 5 ppm with Brugia malayi [5] worked out at 10%.

Turning to `COc1c(C)cc2c(c1O)C(=O)c1c(O)cccc1C2=O`, the Mortality in the assay with Brugia malayi [2] was 8 days; in the assay on Brugia malayi [10], “no mortality”; in the assay with Brugia malayi [9] it was “No mortality”; in the assay with Brugia malayi [6] it was 2 days; in the assay with Brugia malayi [7], 1 days; in the assay with Brugia malayi [8], 4 days.

For the compound `O=C1c2cc(O)c(O)cc2C(=O)c2c(O)cccc21`, in the assay on Brugia malayi [5], the mortality at 5 ppm stood at 5%.

Turning to `COc1c(C)cc2c(c1OC)C(=O)c1ccccc1C2=O`, in the assay on Brugia malayi [5], the mortality at 5 ppm is 11%.

In the case of `O=C1c2ccccc2C(=O)c2c1cc(O)c(O)c2O`, the Mortality was determined as 5 days in the assay on Brugia malayi [2]; 5 days in the assay with Brugia malayi [3]; 4 days in the assay on Brugia malayi [6]; 2 days in the assay on Brugia malayi [7]; 4 days in the assay on Brugia malayi [8]. In the assay with Brugia malayi [5], this compound registered a mortality at 5 ppm of 5%.
